Data taken from ChEMBL document CHEMBL1157534, “Discovery of novel, potent benzamide inhibitors of 11beta-hydroxysteroid dehydrogenase type 1 (11beta-HSD1) exhibiting oral activity in an enzyme inhibition ex vivo model” (J Med Chem, 2008).

What was measured:
[1] = Volume of distribution at steady state in cynomolgus monkey at 0.5, iv; assay type: ADME, organism-based, Macaca fascicularis; conditions: in vivo, read-out: Vdss
How it was run: (§1)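 Single iv dose of 0.5 mg/kg in rat, cynomolgus monkey or dog. This dose group was run alongside a 2.0 mg/kg oral arm. Clearance, half-life, Vdss and AUC were taken from the iv arm.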

[2] = Drug level in of cynomolgus monkey mesenteric fat at 2 mg/kg, po; assay type: ADME, organism-based, Macaca fascicularis; parameters: dose 2 mg/kg, route oral; conditions: in vivo
How it was run: (§2)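 Cynomolgus monkeys received an oral dose of 2 or 10 mg/kg and were sacrificed 2 h postdose. Mesenteric fat was excised and compound levels were determined in adipose (ng/g) and in plasma.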

Canis familiaris [3] = assay: Clearance in dog at 0.5 mg/kg, iv; assay type: ADME, organism-based, Canis lupus familiaris; parameters: dose 0.5 mg/kg, route intravenous; conditions: in vivo; how it was run: as §1
Canis familiaris [4] = assay: AUC in dog at 0.5, iv; assay type: ADME, organism-based, Canis lupus familiaris, Plasma; conditions: in vivo; how it was run: as §1
[5] = Oral bioavailability in cynomolgus monkey at 2.0; assay type: ADME, organism-based, Macaca fascicularis; conditions: in vivo
How it was run: (§3)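 Oral bioavailability came from a 2.0 mg/kg po dose compared against an iv arm. The iv dose was 0.5 mg/kg in monkey, dog and one rat group, and 0.17 mg/kg in the other rat group.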

Rattus norvegicus [6] = assay: Clearance in rat at 0.5 mg/kg, iv; assay type: ADME, organism-based; parameters: dose 0.5 mg/kg, route intravenous; conditions: in vivo; how it was run: as §1
Cynomolgus monkey [7] = assay: AUC in cynomolgus monkey at 0.5, iv; assay type: ADME, organism-based, Macaca fascicularis, Plasma; conditions: in vivo; how it was run: as §1
[8] = target: T1, 11-beta-hydroxysteroid dehydrogenase 1 (Homo sapiens, UniProt P28845); assay: Inhibition of human recombinant 11beta-HSD1 expressed in HEK293 cells in presence of 3% human serum albumin; assay type: cell-based
T1 sequence (P28845 whole entry): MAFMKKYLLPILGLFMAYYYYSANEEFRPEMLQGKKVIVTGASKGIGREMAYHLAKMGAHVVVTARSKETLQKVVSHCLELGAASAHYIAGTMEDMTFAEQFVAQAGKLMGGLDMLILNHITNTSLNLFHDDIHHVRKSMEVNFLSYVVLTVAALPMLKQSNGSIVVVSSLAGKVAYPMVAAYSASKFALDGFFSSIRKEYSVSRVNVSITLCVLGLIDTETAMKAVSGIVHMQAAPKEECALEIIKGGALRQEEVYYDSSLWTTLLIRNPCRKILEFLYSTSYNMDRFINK

Cynomolgus monkey [9] = assay: Ex vivo inhibition of 11beta-HSD1 in orally dosed cynomolgus monkey mesenteric fat assessed as [3H][…] production; conditions: Macaca fascicularis, oral
[10] = Inhibition of cynomolgus monkey recombinant 11beta-HSD1; parameters: species or system Macaca fascicularis
[11] = Volume of distribution at steady state in dog at 0.5, iv; assay type: ADME, organism-based, Canis lupus familiaris; conditions: in vivo, read-out: Vdss; how it was run: as §1
[12] = Drug level in of cynomolgus monkey mesenteric fat at 10 mg/kg, po; assay type: ADME, organism-based, Macaca fascicularis; parameters: dose 10 mg/kg, route oral; conditions: in vivo; how it was run: as §2
Plasma = assay: Drug level in of cynomolgus monkey plasma at 2 mg/kg, po; assay type: ADME, organism-based, Macaca fascicularis; parameters: dose 2 mg/kg, route oral; conditions: in vivo; how it was run: as §2
[13] = Oral bioavailability in rat at 2.0 mg/kg; assay type: ADME, organism-based; conditions: in vivo; how it was run: as §3
[14] = Volume of distribution at steady state in rat at 0.5 mg/kg, iv; assay type: ADME, organism-based; parameters: dose 0.5 mg/kg, route intravenous; conditions: in vivo, read-out: Vdss; how it was run: as §1
Rattus norvegicus [15] = assay: AUC in rat at 0.5 mg/kg, iv; assay type: ADME, organism-based, Plasma; parameters: dose 0.5 mg/kg, route intravenous; conditions: in vivo; how it was run: as §1
[16] = Oral bioavailability in dog at 2.0; assay type: ADME, organism-based, Canis lupus familiaris; conditions: in vivo; how it was run: as §3
[17] = Half life in dog at 0.5, iv; assay type: ADME, organism-based, Canis lupus familiaris; conditions: in vivo; how it was run: as §1
[18] = target: T1, 11-beta-hydroxysteroid dehydrogenase 1; assay: Inhibition of human recombinant 11beta-HSD1 expressed in HEK293 cells; assay type: cell-based
[19] = Half life in rat at 0.5 mg/kg, iv; assay type: ADME, organism-based; parameters: dose 0.5 mg/kg, route intravenous; conditions: in vivo; how it was run: as §1
Cynomolgus monkey [20] = assay: Clearance in cynomolgus monkey at 0.5 mg/kg, iv; assay type: ADME, organism-based, Macaca fascicularis; parameters: dose 0.5 mg/kg, route intravenous; conditions: in vivo; how it was run: as §1
[21] = target: T1, 11-beta-hydroxysteroid dehydrogenase 1; assay: Inhibition of 11beta-HSD1 in human adipocytes; assay type: cell-based
[22] = Metabolic stability in human liver microsomes assessed as compound remaining at 1 uM after 30 mins; assay type: ADME, Microsome; conditions: read-out: Stability
[23] = target: T1, 11-beta-hydroxysteroid dehydrogenase 1; assay: Inhibition of human cloned 11beta-HSD1 by scintillation proximity assay
[24] = Metabolic stability in rat liver microsomes assessed as compound remaining at 1 uM after 30 mins; assay type: ADME, Microsome; conditions: read-out: Stability
[25] = target: T2, 11-beta-hydroxysteroid dehydrogenase type 2 (Homo sapiens, UniProt P80365); assay: Inhibition of 11beta-HSD2 by scintillation proximity assay
T2 sequence (P80365 whole entry): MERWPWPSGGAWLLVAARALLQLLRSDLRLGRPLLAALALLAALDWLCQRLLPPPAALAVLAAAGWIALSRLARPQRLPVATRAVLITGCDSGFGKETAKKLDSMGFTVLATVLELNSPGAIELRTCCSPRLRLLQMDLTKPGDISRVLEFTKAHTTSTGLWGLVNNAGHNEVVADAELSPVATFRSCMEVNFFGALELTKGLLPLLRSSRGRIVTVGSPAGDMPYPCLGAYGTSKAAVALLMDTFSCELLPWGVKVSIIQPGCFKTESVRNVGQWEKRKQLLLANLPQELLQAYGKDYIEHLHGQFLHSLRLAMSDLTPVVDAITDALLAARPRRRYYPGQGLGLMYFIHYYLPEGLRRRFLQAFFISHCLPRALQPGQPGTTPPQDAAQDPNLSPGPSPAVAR

[26] = Half life in cynomolgus monkey at 0.5, iv; assay type: ADME, organism-based, Macaca fascicularis; conditions: in vivo; how it was run: as §1
[27] = Clearance in rat; assay type: ADME, organism-based; conditions: in vivo
Rattus norvegicus [28] = assay: Clearance in rat at 0.17 mg/kg, iv; assay type: ADME, organism-based; parameters: dose 0.17 mg/kg, route intravenous; conditions: in vivo
How it was run: (§4)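 Rats were given a single iv dose of 0.17 mg/kg, with a parallel 2.0 mg/kg oral arm. Clearance, half-life, Vdss and AUC were derived from the iv data.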

Rattus norvegicus [29] = assay: AUC in rat at 0.17 mg/kg, iv; assay type: ADME, organism-based, Plasma; parameters: dose 0.17 mg/kg, route intravenous; conditions: in vivo; how it was run: as §4
[30] = Volume of distribution at steady state in rat at 0.17 mg/kg, iv; assay type: ADME, organism-based; parameters: dose 0.17 mg/kg, route intravenous; conditions: in vivo, read-out: Vdss; how it was run: as §4
[31] = Half life in rat at 0.17 mg/kg, iv; assay type: ADME, organism-based; parameters: dose 0.17 mg/kg, route intravenous; conditions: in vivo; how it was run: as §4

| IC50 [8] [nM] | IC50 [18] [nM] | IC50 [21] [nM] | remaining at 0.5 h, 1 µM [22] [%] | IC50 [23] [nM] | remaining at 0.5 h, 1 µM [24] [%] | IC50 [25] [nM] | SMILES | also measured |
| --- | --- | --- | --- | --- | --- | --- | --- | --- |
| 124 | 5.8 | 3 | > 90 | 1.4 | 51 | > 10000 | C[C@](O)(c1ccc(C(=O)N(C2CC2)[C@H]2CC[C@H](c3cccnc3)CC2)cc1)C(F)(F)F | Vd [1]: 8.1 L/kg; Drug uptake [2]: 1211 ng/mL; CL (Canis familiaris [3]): 10 mL/min/kg; AUC (Canis familiaris [4]): 915 ng·h/mL; bioavailability [5]: 64%; CL (Rattus norvegicus [6]): 17 mL/min/kg; AUC (Cynomolgus monkey [7]): 1010 ng·h/mL; ED50 (Cynomolgus monkey [9]): 2 mg/kg; IC50 [10]: 39 nM; Vd [11]: 3.5 L/kg; Drug uptake [12]: 2890 ng/g; Drug uptake (Plasma): 604 ng/mL; bioavailability [13]: 72%; Vd [14]: 6.7 L/kg; AUC (Rattus norvegicus [15]): 481 ng·h/mL; bioavailability [16]: 4%; half-life [17]: 9.3 h; half-life [19]: 4.5 h; CL (Cynomolgus monkey [20]): 8.3 mL/min/kg; half-life [26]: 11.2 h |
| 25 | 1.3 | – | 5 | 1.3 | < 5 | – | CCN(C(=O)c1ccc([C@](C)(O)C(F)(F)F)cc1)C1CCCCC1 | clearance [27]: 51.7 mL/min/kg |
| 38 | 2.4 | – | 81 | 0.8 | < 5 | > 10000 | C[C@](O)(c1ccc(C(=O)N(C2CCCCC2)C2CC2)cc1)C(F)(F)F | – |
| 155 | 16 | 9.8 | > 90 | 1.3 | > 90 | > 10000 | C[C@](O)(c1ccc(C(=O)N(C2CC2)[C@H]2CC[C@H](c3ccccc3)CC2)cc1)C(F)(F)F | – |
| 123 | 18 | – | 9 | 6.1 | < 5 | > 10000 | C[C@](O)(c1ccc(C(=O)N(C2CC2)[C@H]2CC[C@@H](c3ccccc3)CC2)cc1)C(F)(F)F | – |
| 140 | – | 4.1 | 81 | 6.6 | 16 | > 10000 | C[C@](O)(c1ccc(C(=O)N(C2CC2)[C@H]2CC[C@H](F)CC2)cc1)C(F)(F)F | – |
| – | 2.1 | – | – | – | – | – | C[C@H]1CCCCN1S(=O)(=O)c1ccc(C(C)(O)C(F)(F)F)cc1 (stereo partly drawn) | – |
| 161 | 12 | 3.4 | > 90 | 0.7 | > 90 | > 10000 | C[C@](O)(c1ccc(C(=O)N(C2CC2)[C@H]2CC[C@H](c3ccc(C#N)cc3)CC2)cc1)C(F)(F)F | bioavailability [13]: 29%; CL (Rattus norvegicus [28]): 1.83 mL/min/kg; AUC (Rattus norvegicus [29]): 1590 ng·h/mL; Vd [30]: 2.5 L/kg; half-life [31]: 15.7 h |
| 11 | 1.3 | 0.2 | > 90 | 0.7 | 42 | > 10000 | C[C@](O)(c1ccc(C(=O)N(C2CC2)[C@H]2CC[C@H](CCC#N)CC2)cc1)C(F)(F)F | bioavailability [13]: 83%; CL (Rattus norvegicus [28]): 21.3 mL/min/kg; AUC (Rattus norvegicus [29]): 393 ng·h/mL; Vd [30]: 0.91 L/kg; half-life [31]: 0.5 h |
| 163 | 24 | – | 17 | 2.6 | < 5 | – | C[C@](O)(c1ccc(C(=O)N(CC(F)(F)F)C2CCCCC2)cc1)C(F)(F)F | – |
| 849 | 38 | – | 23 | 9 | < 5 | – | CC(O)(c1ccc(C(=O)N(CC2CC2)C2CCCCC2)cc1)C(F)(F)F (racemic) | – |
